Measured values published in ChEMBL document CHEMBL5247575 (J Med Chem, 2018).

Tests used:
Bacteria = assay: Inhibition of bacteria KPC-2 assessed as half life using nitrocefin as substrate
Escherichia coli [1] = assay: Synergistic antibacterial activity against Escherichia coli DH10B assessed as cefepime MIC at 4 ug/ml by broth microdilution method; type: functional; conditions: dose 4 µg/ml
Acinetobacter baumannii [2] = assay: Synergistic antibacterial activity against ADC deleted Acinetobacter baumannii assessed as cefepime MIC at 4 ug/ml by broth microdilution method; type: functional; conditions: dose 4 µg/ml
Klebsiella pneumoniae [3] = assay: Synergistic antibacterial activity against Klebsiella pneumoniae 935/1884 producing KPC-3 assessed as cefepime MIC at 4 ug/ml by broth microdilution method; type: functional; conditions: dose 4 µg/ml
Klebsiella pneumoniae [4] = assay: Synergistic antibacterial activity against Klebsiella pneumoniae 761/1723 producing KPC-3 assessed as cefepime MIC at 4 ug/ml by broth microdilution method; type: functional; conditions: dose 4 µg/ml
Outline: (§1)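 Broth microdilution per CLSI guidelines, using custom frozen panels. […] Each partner drug was also tested alone. MICs were run in triplicate and the modal value is reported.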

Klebsiella pneumoniae [5] = assay: Synergistic antibacterial activity against Klebsiella pneumoniae CAV 1636 producing OXA-181 assessed as cefepime MIC at 4 ug/ml by broth microdilution method; type: functional; conditions: dose 4 µg/ml
Klebsiella pneumoniae [6] = assay: Synergistic antibacterial activity against Klebsiella pneumoniae CAV 1543 producing OXA-48 assessed as cefepime MIC at 4 ug/ml by broth microdilution method; type: functional; conditions: dose 4 µg/ml
Klebsiella pneumoniae [7] = assay: Synergistic antibacterial activity against Klebsiella pneumoniae NY BS producing OXA-232 assessed as cefepime MIC at 4 ug/ml by broth microdilution method; type: functional; conditions: dose 4 µg/ml
Pseudomonas aeruginosa [8] = assay: Synergistic antibacterial activity against Pseudomonas aeruginosa 795 assessed as cefepime MIC at 4 ug/ml by broth microdilution method; type: functional; conditions: dose 4 µg/ml
Acinetobacter baumannii [9] = assay: Synergistic antibacterial activity against Acinetobacter baumannii PR381 producing OXA-24/40 assessed as cefepime MIC at 4 ug/ml by broth microdilution method; type: functional; conditions: dose 4 µg/ml
Acinetobacter baumannii [10] = assay: Synergistic antibacterial activity against Acinetobacter baumannii PR476 producing OXA-24/40 assessed as cefepime MIC at 4 ug/ml by broth microdilution method; type: functional; conditions: dose 4 µg/ml
Escherichia coli [11] = assay: Synergistic antibacterial activity against Escherichia coli DH10B transfected with pBR322-catI-KPC-2 assessed as cefepime MIC at 8 ug/ml by broth microdilution method; type: functional; conditions: dose 8 µg/ml; outline: as §1
Klebsiella pneumoniae [12] = assay: Synergistic antibacterial activity against Klebsiella pneumoniae 729/1679 producing KPC-3 assessed as cefepime MIC at 8 ug/ml by broth microdilution method; type: functional; conditions: dose 8 µg/ml; outline: as §1
Klebsiella pneumoniae [13] = assay: Synergistic antibacterial activity against Klebsiella pneumoniae 935/1884 producing KPC-3 assessed as cefepime MIC at 8 ug/ml by broth microdilution method; type: functional; conditions: dose 8 µg/ml
Klebsiella pneumoniae [14] = assay: Synergistic antibacterial activity against Klebsiella pneumoniae 11978 producing OXA-48 assessed as cefepime MIC at 8 ug/ml by broth microdilution method; type: functional; conditions: dose 8 µg/ml; outline: as §1
Klebsiella pneumoniae [15] = assay: Synergistic antibacterial activity against Klebsiella pneumoniae CAV 1636 producing OXA-181 assessed as cefepime MIC at 8 ug/ml by broth microdilution method; type: functional; conditions: dose 8 µg/ml
Klebsiella pneumoniae [16] = assay: Synergistic antibacterial activity against Klebsiella pneumoniae jefferson 1775 producing OXA-48 assessed as cefepime MIC at 8 ug/ml by broth microdilution method; type: functional; conditions: dose 8 µg/ml
Acinetobacter baumannii [17] = assay: Synergistic antibacterial activity against Acinetobacter baumannii PR319 producing OXA-23/24/40 assessed as cefepime MIC at 8 ug/ml by broth microdilution method; type: functional; conditions: dose 8 µg/ml
Acinetobacter baumannii [18] = assay: Synergistic antibacterial activity against Acinetobacter baumannii PR323 producing OXA-24/40 assessed as cefepime MIC at 8 ug/ml by broth microdilution method; type: functional; conditions: dose 8 µg/ml
Acinetobacter baumannii [19] = assay: Synergistic antibacterial activity against Acinetobacter baumannii PR408 producing OXA-24/40 assessed as cefepime MIC at 8 ug/ml by broth microdilution method; type: functional; conditions: dose 8 µg/ml
Acinetobacter baumannii [20] = assay: Synergistic antibacterial activity against Acinetobacter baumannii PR474 producing OXA-23/24/40 assessed as cefepime MIC at 8 ug/ml by broth microdilution method; type: functional; conditions: dose 8 µg/ml
Escherichia coli [21] = assay: Synergistic antibacterial activity against Escherichia coli DH10B transfected with pBR322-catI-KPC-2 assessed as meropenem MIC at 4 ug/ml by broth microdilution method; type: functional; conditions: dose 4 µg/ml; outline: as §1
Escherichia coli [22] = assay: Synergistic antibacterial activity against Escherichia coli DH10B transfected with pBC SK (-) KPC-3 assessed as meropenem MIC at 4 ug/ml by broth microdilution method; type: functional; conditions: dose 4 µg/ml
Escherichia coli [23] = assay: Synergistic antibacterial activity against Escherichia coli DH10B transfected with pBC SK (-) OXA-48 assessed as meropenem MIC at 4 ug/ml by broth microdilution method; type: functional; conditions: dose 4 µg/ml; outline: as §1
Klebsiella pneumoniae [24] = assay: Synergistic antibacterial activity against Klebsiella pneumoniae 1084/1957 producing KPC-3 assessed as meropenem MIC at 4 ug/ml by broth microdilution method; type: functional; conditions: dose 4 µg/ml; outline: as §1
Klebsiella pneumoniae [25] = assay: Synergistic antibacterial activity against Klebsiella pneumoniae 1108/1989 producing KPC-3 assessed as meropenem MIC at 4 ug/ml by broth microdilution method; type: functional; conditions: dose 4 µg/ml; outline: as §1
Klebsiella pneumoniae [26] = assay: Synergistic antibacterial activity against Klebsiella pneumoniae 1398/2291 producing KPC-3 assessed as meropenem MIC at 4 ug/ml by broth microdilution method; type: functional; conditions: dose 4 µg/ml; outline: as §1
Pseudomonas aeruginosa [27] = assay: Synergistic antibacterial activity against Pseudomonas aeruginosa 839 assessed as meropenem MIC at 4 ug/ml by broth microdilution method; type: functional; conditions: dose 4 µg/ml
Acinetobacter baumannii [28] = assay: Synergistic antibacterial activity against Acinetobacter baumannii PR420 producing OXA-23/24/40 assessed as meropenem MIC at 4 ug/ml by broth microdilution method; type: functional; conditions: dose 4 µg/ml
Acinetobacter baumannii [29] = assay: Synergistic antibacterial activity against Acinetobacter baumannii PR448 producing OXA-23 assessed as meropenem MIC at 4 ug/ml by broth microdilution method; type: functional; conditions: dose 4 µg/ml
Klebsiella pneumoniae [30] = assay: Synergistic antibacterial activity against Klebsiella pneumoniae 729/1679 producing KPC-3 assessed as meropenem MIC at 8 ug/ml by broth microdilution method; type: functional; conditions: dose 8 µg/ml; outline: as §1
Klebsiella pneumoniae [31] = assay: Synergistic antibacterial activity against Klebsiella pneumoniae 1398/2291 producing KPC-3 assessed as meropenem MIC at 8 ug/ml by broth microdilution method; type: functional; conditions: dose 8 µg/ml; outline: as §1
Klebsiella pneumoniae [32] = assay: Synergistic antibacterial activity against Klebsiella pneumoniae 761/1723 producing KPC-3 assessed as meropenem MIC at 8 ug/ml by broth microdilution method; type: functional; conditions: dose 8 µg/ml
Klebsiella pneumoniae [33] = assay: Synergistic antibacterial activity against Klebsiella pneumoniae 1354/2241 producing KPC-3 assessed as meropenem MIC at 8 ug/ml by broth microdilution method; type: functional; conditions: dose 8 µg/ml; outline: as §1
Klebsiella pneumoniae [34] = assay: Synergistic antibacterial activity against Klebsiella pneumoniae CAV 1636 producing OXA-181 assessed as meropenem MIC at 8 ug/ml by broth microdilution method; type: functional; conditions: dose 8 µg/ml
Klebsiella pneumoniae [35] = assay: Synergistic antibacterial activity against Klebsiella pneumoniae NY BS producing OXA-232 assessed as meropenem MIC at 8 ug/ml by broth microdilution method; type: functional; conditions: dose 8 µg/ml
Klebsiella pneumoniae [36] = assay: Synergistic antibacterial activity against Klebsiella pneumoniae jefferson 1775 producing OXA-48 assessed as meropenem MIC at 8 ug/ml by broth microdilution method; type: functional; conditions: dose 8 µg/ml
Pseudomonas aeruginosa [37] = assay: Synergistic antibacterial activity against Pseudomonas aeruginosa 715 assessed as meropenem MIC at 8 ug/ml by broth microdilution method; type: functional; conditions: dose 8 µg/ml
Escherichia coli [38] = assay: Antibacterial activity against Escherichia coli DH10B transfected with pBC SK (-) KPC-3 by broth microdilution method; type: functional
Escherichia coli [39] = assay: Antibacterial activity against Escherichia coli DH10B transfected with pBR322-catI-KPC-2 by broth microdilution method; type: functional

| SMILES | T1/2 (Bacteria) | MIC (Escherichia coli [1]) | MIC (Acinetobacter baumannii [2]) | MIC (Klebsiella pneumoniae [3]) | MIC (Klebsiella pneumoniae [4]) | MIC (Klebsiella pneumoniae [5]) | MIC (Klebsiella pneumoniae [6]) | MIC (Klebsiella pneumoniae [7]) | MIC (Pseudomonas aeruginosa [8]) | MIC (Acinetobacter baumannii [9]) | MIC (Acinetobacter baumannii [10]) | MIC (Escherichia coli [21]) | MIC (Escherichia coli [22]) | MIC (Escherichia coli [23]) | MIC (Klebsiella pneumoniae [24]) | MIC (Klebsiella pneumoniae [25]) | MIC (Klebsiella pneumoniae [26]) | MIC (Pseudomonas aeruginosa [27]) | MIC (Acinetobacter baumannii [28]) | MIC (Acinetobacter baumannii [29]) | also measured |
| --- | --- | --- | --- | --- | --- | --- | --- | --- | --- | --- | --- | --- | --- | --- | --- | --- | --- | --- | --- | --- | --- |
| O=C(NNC(=O)[C@@H]1CC[C@@H]2CN1C(=O)N2OS(=O)(=O)O)[C@@H]1CCNC1 | 33 min | ≤ 0.12 µg/mL | 0.5 µg/mL | ≤ 0.12 µg/mL | ≤ 0.12 µg/mL | ≤ 0.12 µg/mL | ≤ 0.12 µg/mL | ≤ 0.12 µg/mL | 0.5 µg/mL | 16 µg/mL | 1 µg/mL | ≤ 0.12 µg/mL | ≤ 0.12 µg/mL | ≤ 0.12 µg/mL | ≤ 0.12 µg/mL | ≤ 0.12 µg/mL | ≤ 0.12 µg/mL | ≤ 0.12 µg/mL | > 16 µg/mL | > 16 µg/mL | MIC (Escherichia coli [11]): ≤ 0.12 µg/mL; MIC (Klebsiella pneumoniae [12]): ≤ 0.12 µg/mL; MIC (Klebsiella pneumoniae [13]): ≤ 0.12 µg/mL; MIC (Klebsiella pneumoniae [14]): ≤ 0.12 µg/mL; MIC (Klebsiella pneumoniae [15]): ≤ 0.12 µg/mL; MIC (Klebsiella pneumoniae [16]): ≤ 0.12 µg/mL; MIC (Acinetobacter baumannii [17]): > 16 µg/mL; MIC (Acinetobacter baumannii [18]): 8 µg/mL; MIC (Acinetobacter baumannii [19]): 16 µg/mL; MIC (Acinetobacter baumannii [20]): 8 µg/mL; MIC (Klebsiella pneumoniae [30]): ≤ 0.12 µg/mL; MIC (Klebsiella pneumoniae [31]): ≤ 0.12 µg/mL; MIC (Klebsiella pneumoniae [32]): ≤ 0.12 µg/mL; MIC (Klebsiella pneumoniae [33]): ≤ 0.12 µg/mL; MIC (Klebsiella pneumoniae [34]): ≤ 0.12 µg/mL; MIC (Klebsiella pneumoniae [35]): ≤ 0.12 µg/mL; MIC (Klebsiella pneumoniae [36]): ≤ 0.12 µg/mL; MIC (Pseudomonas aeruginosa [37]): 0.5 µg/mL |
| NC(=O)[C@@H]1CC[C@@H]2CN1C(=O)N2OS(=O)(=O)[O-].[Na+] [AVIBACTAM SODIUM] | 82 min | ≤ 0.12 µg/mL | 0.5 µg/mL | ≤ 0.12 µg/mL | ≤ 0.12 µg/mL | 0.5 µg/mL | 0.25 µg/mL | 0.5 µg/mL | > 16 µg/mL | > 16 µg/mL | 2 µg/mL | ≤ 0.12 µg/mL | ≤ 0.12 µg/mL | ≤ 0.12 µg/mL | ≤ 0.12 µg/mL | ≤ 0.12 µg/mL | ≤ 0.12 µg/mL | 1 µg/mL | > 16 µg/mL | > 16 µg/mL | MIC (Escherichia coli [38]): > 16 µg/mL; MIC (Escherichia coli [39]): > 16 µg/mL |
